Laboratory results as given in paper PMC9675722 (Cell chemical biology, 2022).
Read-outs that look alike come from different tables or passages of the source.

Experiments:
MOLT4 cells [1] = experiment: CellTiter-Glo proliferation assay, MOLT4; assay type: cell-based, Human; details: for EC50: read-out: anti-proliferative EC50
ERK5 [2] = biological target: T1, ERK5 (Homo sapiens, UniProt Q13164); experiment: ERK5 degradation in MOLT4 cells; assay type: cell-based; details: for DC50: read-out: DC50 of ERK5 degradation, 5-hour treatment
BRD4 = BRD4 (Homo sapiens, UniProt O60885); experiment: BRD4 immunoblot in MOLT4 cells; assay type: cell-based; details: 5 hours
Outline: (§1)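 MOLT4 cells (RPMI, 10% heat-inactivated FBS, pen-strep, 37 °C, 5% CO2) were exposed to test compound at a range of concentrations for 5 h. Lysis was in M-PER with protease and phosphatase inhibitors, and lysates were BCA-normalised. Samples were run on 4–12% Bis-Tris gels and blotted to nitrocellulose. ERK5, BRD4, AURKA and actin antibodies were applied overnight at 4 °C. Detection was by IRDye secondaries. Blots are representative of 2–3 biological replicates.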

MOLT4 cells [3] = experiment: global quantitative TMT MS proteomics in MOLT4 cells; assay type: cell-based, Human; details: MOLT4, 250 nM, 5 hours
Outline: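 MOLT4 cells were treated for 5 h with test compound (250 nM, or 100 nM for one degrader) or DMSO (biological triplicate), then harvested by centrifugation. TMT-labelled tryptic peptides were analysed by LC-MS3 on an Orbitrap Fusion Lumos using a 190 min 6–27% acetonitrile gradient. Spectra were searched against Swissprot human. Proteins with ≥2 unique peptides were kept, and abundance relative to DMSO was computed by limma.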

AURKA = biological target: T2, AURKA (Homo sapiens, UniProt O14965); experiment: AURKA immunoblot in MOLT4 cells; assay type: cell-based; details: 5 hours
T2 sequence (O14965 1-403): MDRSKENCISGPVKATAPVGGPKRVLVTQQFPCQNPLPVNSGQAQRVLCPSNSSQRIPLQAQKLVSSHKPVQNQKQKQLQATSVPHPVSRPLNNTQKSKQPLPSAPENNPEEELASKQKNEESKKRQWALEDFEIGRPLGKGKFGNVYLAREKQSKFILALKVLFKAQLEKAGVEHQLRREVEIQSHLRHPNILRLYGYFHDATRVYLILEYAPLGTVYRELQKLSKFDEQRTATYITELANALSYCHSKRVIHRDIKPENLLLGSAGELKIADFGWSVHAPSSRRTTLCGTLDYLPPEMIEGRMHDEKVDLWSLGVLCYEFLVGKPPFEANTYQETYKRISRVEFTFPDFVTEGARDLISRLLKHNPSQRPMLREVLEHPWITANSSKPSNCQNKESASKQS
Outline: as §1

ERK5 [4] = biological target: T1, ERK5; experiment: KdELECT biochemical binding assay; details: for binding affinity for ERK5 (in words): Table S1
Outline: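 Binding constants to ERK5 were determined in an outsourced KdELECT kinase binding assay from an 11-point dose–response curve.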

[5] = system: BRD4 and other members of the BET family proteins; details: ref Wang et al., 2018; cited from earlier work
SNU-449 cells = experiment: CellTiter-Glo proliferation assay, SNU-449; assay type: cell-based, Human; details: for EC50: Homo sapiens, SNU-449, 72 h, read-out: anti-proliferative EC50
IL-8 secretion = experiment: IL-8 ELISA, LPS-stimulated HUVECs; assay type: cell-based, Human; details: LPS 10 μg/mL 6 hours
Outline: (§2)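 HUVECs were seeded at 30,000–60,000 cells/well and pre-treated with test compound for 5 or 24 h. They were then stimulated with E. coli O111:B4 LPS at 10 μg/mL for 6 h. Secreted IL-6 or IL-8 in the supernatant was quantified by sandwich ELISA kits per the manufacturer. Statistics used two-way ANOVA with Bonferroni correction.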

BT-474 cells = experiment: CellTiter-Glo proliferation assay, BT-474; assay type: cell-based, Human; details: for EC50: Homo sapiens, BT-474, 72 h, read-out: anti-proliferative EC50
IL-6 secretion = experiment: IL-6 ELISA, LPS-stimulated HUVECs; assay type: cell-based, Human; details: LPS 10 μg/mL 6 hours
Outline: as §2

[6] = system: IL-6 stimulated MM.1S cells; experiment: IL-6-induced MM.1S proliferation; assay type: cell-based, Human; details: 500 nM and 1 μM, 5 nM IL-6, 3d
Outline: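 MM.1S cells at 10,000 cells/well were pre-treated for 5 h with test compound at 500 nM or 1 μM. Recombinant human IL-6 (5 nM) was then added. After 72 h, proliferation was read by CellTiter-Glo. Data are mean with standard deviation of three biological replicates.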

panel of 468 kinases = experiment: scanMAX KINOMEscan selectivity panel; assay type: binding; details: 1 μM
ERK5 [7] = details: read-out: reported IC50 for ERK5; ref Wang et al., 2018; cited from earlier work

T1 sequence (Q13164 whole entry): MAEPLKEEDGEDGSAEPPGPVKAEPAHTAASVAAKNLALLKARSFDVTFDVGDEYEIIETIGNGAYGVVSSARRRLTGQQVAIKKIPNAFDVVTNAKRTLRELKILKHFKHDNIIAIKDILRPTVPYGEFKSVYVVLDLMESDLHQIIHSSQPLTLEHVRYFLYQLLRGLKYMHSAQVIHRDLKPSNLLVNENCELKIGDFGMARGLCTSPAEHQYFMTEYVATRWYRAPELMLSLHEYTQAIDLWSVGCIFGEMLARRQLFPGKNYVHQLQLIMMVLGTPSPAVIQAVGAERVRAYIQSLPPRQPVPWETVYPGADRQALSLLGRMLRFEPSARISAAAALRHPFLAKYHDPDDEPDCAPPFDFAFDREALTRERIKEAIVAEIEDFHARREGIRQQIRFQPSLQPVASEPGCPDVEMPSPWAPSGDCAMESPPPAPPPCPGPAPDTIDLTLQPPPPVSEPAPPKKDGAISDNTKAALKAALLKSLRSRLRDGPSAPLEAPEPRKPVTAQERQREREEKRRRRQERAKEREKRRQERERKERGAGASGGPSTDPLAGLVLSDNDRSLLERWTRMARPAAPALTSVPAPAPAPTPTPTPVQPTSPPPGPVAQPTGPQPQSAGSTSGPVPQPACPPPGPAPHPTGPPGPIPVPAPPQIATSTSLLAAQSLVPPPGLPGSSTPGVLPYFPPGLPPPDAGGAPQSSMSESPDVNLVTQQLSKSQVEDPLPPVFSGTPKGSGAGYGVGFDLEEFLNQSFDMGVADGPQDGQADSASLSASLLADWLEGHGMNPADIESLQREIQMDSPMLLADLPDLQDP

binding affinity for ERK5 (in words) (ERK5 [4])	Structure (SMILES)	IL-8 secretion upon LPS stimulation (IL-8 secretion; 5-hour pre-treatment)	IL-8 secretion upon LPS stimulation (IL-8 secretion; 24-hour pre-treatment)	IL-6 secretion upon LPS stimulation (IL-6 secretion; 5-hour pre-treatment)	IL-6 secretion upon LPS stimulation (IL-6 secretion; 24-hour pre-treatment)	EC50 (MOLT4 cells [1]; Homo sapiens, MOLT-4, 72 h) [µM]	EC50 (SNU-449 cells) [µM]	EC50 (BT-474 cells) [µM]	other results
high binding affinities	Cc1ncsc1-c1ccc([C@H](C)NC(=O)[C@@H]2C[C@@H](O)CN2C(=O)[C@@H](NC(=O)CCCCCN2CCN(C(=O)c3ccc(Nc4ncc5c(n4)N(C4CCCC4)c4ccccc4C(=O)N5C)cc3)CC2)C(C)(C)C)cc1 [INY-05-091, (2S,4R)-1-((S)-2-(6-(4-(4-((11-cyclopentyl-5-methyl-6-oxo-6,11-dihydro-5H-benzo[e]pyrimido[5,4-b][1,4]diazepin-2-yl)amino)benzoyl)piperazin-1-yl)hexanamido)-3,3-dimethylbutanoyl)-4-hydroxy-N-((S)-1-(4-(4-methylthiazol-5-yl)phenyl)ethyl)pyrrolidine-2-carboxamide]								anti-proliferative activity (in words) (MOLT4 cells [1]; MOLT4, 3 days): potent anti-proliferative activities; DC50 (ERK5 [2]): 0.167 µM; BRD4 protein levels (BRD4): potent BRD4 degradation; AURKA protein abundance, proteomics (MOLT4 cells [3]): induced downregulation; BRD3 and BRD4 protein abundance, proteomics (MOLT4 cells [3]): additional downregulated targets; ERK5 (MAPK7) protein abundance, proteomics (MOLT4 cells [3]): potent downregulation; AURKA protein levels (AURKA): validated through immunoblot analysis
	CCOc1cc(C(=O)N2CCC(N3CCN(C)CC3)CC2)ccc1Nc1ncc2c(n1)N(C1CCCC1)c1ccccc1C(=O)N2C [XMD17-109]	reduced	significantly reduced	reduced	significantly reduced				binding to off-target BET family proteins [5]: binds to and inhibits BRD4 and other members of the BET family proteins; anti-proliferative activity (in words) (MOLT4 cells [1]; MOLT4, 3 days): potent anti-proliferative activities; anti-proliferative effect (in words) (SNU-449 cells; SNU-449, 3d treatment): the only compound to display anti-proliferative effects; anti-proliferative effect (in words) (BT-474 cells; BT-474, 3d treatment): the only compound to display anti-proliferative effects
high binding affinities	CCC(C)N1c2ccccc2C(=O)N(C)c2cnc(Nc3ccc(C(=O)N4CCN(CCCCCC(=O)N[C@H](C(=O)N5C[C@H](O)C[C@H]5C(=O)N[C@@H](C)c5ccc(-c6scnc6C)cc5)C(C)(C)C)CC4)cc3)nc21 (stereo partly drawn) [INY-05-128, (2S,4R)-1-((2S)-2-(6-(4-(4-((11-(sec-butyl)-5-methyl-6-oxo-6,11-dihydro-5H-benzo[e]pyrimido[5,4-b][1,4]diazepin-2-yl)amino)benzoyl)piperazin-1-yl)hexanamido)-3,3-dimethylbutanoyl)-4-hydroxy-N-((S)-1-(4-(4-methylthiazol-5-yl)phenyl)ethyl)pyrrolidine-2-carboxamide]					1.1			DC50 (ERK5 [2]): 0.281 µM; BRD4 protein levels (BRD4): no effect; AURKA protein abundance, proteomics (MOLT4 cells [3]): induced downregulation; ERK5 (MAPK7) protein abundance, proteomics (MOLT4 cells [3]): potent downregulation; AURKA protein levels (AURKA): validated through immunoblot analysis
	CN1CCN(c2cnc3c(C4CCN(C(=O)c5ccc(OC(F)(F)F)cc5N)CC4)ncnc3c2)CC1 [BAY-885]	no effect	no effect	no effect	no effect	> 10	> 20	> 20	effect on IL-6-induced proliferation [6]: no effect; Kd (ERK5 [4]): 0.001 µM
	Cc1ncsc1-c1ccc([C@H](C)NC(=O)[C@H]2C[C@H](O)CN2C(=O)[C@@H](NC(=O)CCCCCN2CCN(c3ccc4c(C5CCN(C(=O)c6ccc(OC(F)(F)F)cc6N)CC5)ncnc4c3)CC2)C(C)(C)C)cc1 [INY-06-089, (2R,4S)-1-((S)-2-(6-(4-(4-(1-(2-amino-4-(trifluoromethoxy)benzoyl)piperidin-4-yl)quinazolin-7-yl)piperazin-1-yl)hexanamido)-3,3-dimethylbutanoyl)-4-hydroxy-N-((S)-1-(4-(4-methylthiazol-5-yl)phenyl)ethyl)pyrrolidine-2-carboxamide]	no effect		no effect			> 20	> 20	ERK5 downregulation (ERK5 [2]; 5 hours, concentrations up to 5 μM): unable to induce ERK5 downregulation; potential off-target kinases (panel of 468 kinases): also inhibits the same kinases
	CCOc1cc(C(=O)N2CCC(N3CCN(C)CC3)CC2)ccc1Nc1ncc2c(n1)N(S(C)(=O)=O)c1ccccc1C(=O)N2C [AX15836, reference compound]					> 10	> 20	> 20	effect on IL-6-induced proliferation [6]: no effect
high binding affinity	CN1CCN(c2ccc3c(C4CCN(C(=O)c5ccc(OC(F)(F)F)cc5N)CC4)ncnc3c2)CC1 [INY-06-086, (2-amino-4-(trifluoromethoxy)phenyl)(4-(7-(4-methylpiperazin-1-yl)quinazolin-4-yl)piperidin-1-yl)methanone]						> 20	> 20	biochemical selectivity profile across the kinome (panel of 468 kinases; 468 kinases): similarly selective for ERK5 as BAY-885
	CCOc1cc(N2CCC(O)CC2)ccc1Nc1ncc2c(n1)N(C)c1ccccc1C(=O)N2C [XMD8-92]	reduced	significantly reduced	reduced	significantly reduced				
	CCC(C)N1c2ccccc2C(=O)N(C)c2cnc(Nc3ccc(C(=O)N4CCC(N5CCN(C)CC5)CC4)cc3OC)nc21 (centres unmarked) [JWG-071]								binding to off-target BET family proteins [5]: significantly reduced affinity; EC50 (MOLT4 cells [1]; MOLT4, 3 days): 2.4 µM; IC50 (ERK5 [7]): 0.088 µM
